From PubChem
SUMO1-SIM PPI: SUMO1-SIM interaction modulation. AID 602429. hit rate 0.33% among 360,000. inhibition, % at 20 µM. SUMO1 binding to a labelled peptide, TR-FRET, 1 h; in the data active = inhibition above about 37%
Target sequence (P63165 whole entry, looked up): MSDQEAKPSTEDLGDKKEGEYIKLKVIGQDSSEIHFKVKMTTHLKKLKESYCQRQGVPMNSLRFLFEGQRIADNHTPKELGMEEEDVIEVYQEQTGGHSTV
Scp1 inh: inhibitors of human Scp-1 phosphatase; Q9GZU7; Recombinant Scp1, phosphopeptide, malachite green phosphate absorbance; inhibition, % at 20 µM; hit rate 0.88% among 340,000; AID 493091;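 active = inhibition above about 50% at 20 µM, limit read from the data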
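Test system: SCP-1 catalytic domain; Buffer or medium: Acidic Tris acetate buffer with magnesium and detergent; Also added: Phosphorylated 17-residue peptide substrate; Compound: single 20 µM dose, 1% DMSO; Schedule: enzyme reaction 45 min at room temperature, colour 5 min, stabilisation 30 min; Signal: Phosphate-binding colour reagent, absorbance read at 630 nm.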
LMPTP inh: blocks human LMPTP phosphatase. P24666. recombinant LMPTP-A, OMFP fluorogenic substrate, fluorescence intensity. inhibition, % at 20 µM. hit rate 0.22% among 360,000. AID 651560;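 active = compounds that cut the enzyme signal by at least half of the control window in the single-dose screen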
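Buffer or medium: Bis-Tris pH 6.0, DTT, detergent; Assay system: LMPTP-A enzyme; Quantity: 0.625 nM enzyme; Detection: endpoint fluorescence intensity; Times: 50 min dark incubation at room temperature; Controls: substrate-only low control, DMSO enzyme-plus-substrate high control; Doses: single 20 µM dose; Read-out: percent inhibition versus substrate-only and uninhibited controls; Reagent: 400 µM OMFP.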
STEP block: inhibitors of human striatal-enriched phosphatase STEP | inhibition, % at 20 µM | recombinant STEP, OMFP fluorogenic substrate, fluorescence | hit rate 0.25% among 360,000 | AID 588621 | P54829;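 active = inhibition at 20 µM, scaled per plate between control wells, above about 37%, limit read from the data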
Target sequence (P54829 whole entry, looked up): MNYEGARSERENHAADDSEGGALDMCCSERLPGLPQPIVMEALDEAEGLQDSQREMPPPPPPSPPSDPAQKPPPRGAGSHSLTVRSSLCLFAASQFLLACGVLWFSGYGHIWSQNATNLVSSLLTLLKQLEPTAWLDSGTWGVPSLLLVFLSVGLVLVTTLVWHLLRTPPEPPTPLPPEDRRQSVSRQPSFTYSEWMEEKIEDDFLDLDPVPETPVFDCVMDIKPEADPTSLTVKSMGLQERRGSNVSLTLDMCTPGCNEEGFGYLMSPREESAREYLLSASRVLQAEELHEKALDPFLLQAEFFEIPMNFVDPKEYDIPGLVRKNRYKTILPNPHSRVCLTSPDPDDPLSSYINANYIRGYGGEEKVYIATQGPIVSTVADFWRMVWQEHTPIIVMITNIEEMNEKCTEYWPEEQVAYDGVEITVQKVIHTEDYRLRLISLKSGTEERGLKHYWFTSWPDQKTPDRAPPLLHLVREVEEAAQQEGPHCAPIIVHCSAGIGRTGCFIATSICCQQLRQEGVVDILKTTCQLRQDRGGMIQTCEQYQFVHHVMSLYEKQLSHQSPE
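medium = Bis-Tris buffer pH 6.0, 2.5 mM DTT, 0.005% Tween 20 | test system = STEP (striatal-enriched tyrosine phosphatase) enzyme, cell-free | measure = normalized % inhibition | compound dosing = 20 µM, 1% DMSO | also added = 25 µM OMFP | schedule = reaction 20 min, ambient temperature | measured by = fluorescence read at 480 nm ex / 540 nm em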
DNMT1 block: blocks human DNA methyltransferase DNMT1. P26358. DNMT1 molecular beacon, Hinp1I cleavage, fluorescence. inhibition (reported as % activation of signal), % at 10 µM. hit rate 0.83% among 360,000. AID 588458; in the data active = inhibition above about 50%
GRK2 inh: inhibitors of human GRK2 displacing RNA aptamer; bead flow cytometry, FAM-aptamer displacement from GRK2; AID 488847; inhibition of aptamer binding, % at 10 µM; P25098; hit rate 0.59% among 330,000;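 active = inhibition of aptamer binding above 40%, roughly 3 SD of noise, on plates passing a quality check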;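 note: median bead fluorescence of bound FAM aptamer so fluorescent compounds give negative values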
A number is an active result; - = inactive; . = not tested or not shown. A selection: hits, their analogues and other compounds. The true share with any hit is near 2.2%.

SMILES | SUMO1-SIM PPI | Scp1 inh | LMPTP inh | STEP block | DNMT1 block | GRK2 inh
CCOc1ccc(C(=O)CC(C(=O)O)N2CCN(Cc3ccccc3)CC2)cc1 (stereo unspecified) | - | - | - | - | - | -
O=C(c1ccc(CNS(=O)(=O)c2ccc(F)cc2)cc1)N1CCCCCC1 | - | . | - | - | - | .
CCOc1cc(/C=N/NC(=O)c2ccc(-c3csc(Nc4ccc(C)cc4)n3)cc2)ccc1OCC(=O)O | - | 66 | 92 | 84 | 78 | .
CCCCOCCCNC(=O)C[C@@H]1C[C@@]2(C(=O)OCC)CCCC=C2N(Cc2ccc3c(c2)OCO3)C1=O | - | . | - | . | . | .
O=c1c2cc(N3CCOCC3)ccc2[nH]c(=S)n1Cc1cccc(Cl)c1 | - | - | - | - | - | -
O=C(N/C=C/c1ccco1)NCc1ccccc1 | - | - | - | - | 60.5 | -
CC(=O)c1ccc(NC(=O)c2ccc3nc(-c4ccco4)c(-c4ccco4)nc3c2)cc1 | 96 | 83 | 86 | 89 | 123 | -
CCn1cc(C(=O)O)c(=O)c2cc(F)c(N3CCN(C(=S)NC(=O)c4ccc(F)c(F)c4)CC3)cc21 | - | - | 52 | - | - | -
CC(C)(C)OC(=O)[C@H](Cc1ccccc1)NC(=O)c1ncn2c1c(=O)[nH]c1ccc(Br)cc12 | - | . | 73.0 | - | - | .
CC1(c2nnnn2C2CCCC2)CCC(=O)N1c1ccc2c(c1)OCCO2 (stereo unspecified) | - | . | - | . | . | .
O=C(CN1CCN(c2ccccc2F)CC1)c1ccc2cc[nH]c2c1 | - | - | 67.3 | - | - | -
CCCCc1cc(=O)oc2c(CN3CCN(C)CC3)c(O)ccc12 | - | - | - | - | - | -
CC(=O)NC(c1ccccc1)c1nc(-c2cccc(C(F)(F)F)c2)cs1 (stereo unspecified) | - | . | - | - | - | .
O=C(NCc1ccc(Cl)cc1)c1ccc(-c2ccc(F)c(F)c2)c2ccoc12 | - | . | - | - | - | .
COCOc1cccc(CN2CCC2(C)C(=O)Nc2ccc(OC)c(OC)c2)c1 (stereo unspecified) | - | . | - | - | - | .
O=C(O)C1Nc2c(C(=O)N3CCOCC3)cccc2C2C=CCC12 (stereo unspecified) | - | 50.6 | - | - | 107.0 | -
CCc1nonc1NC(=O)c1oc2cc(C)c(C)cc2c1C | - | - | - | - | - | -
Cc1ccc2oc(Nc3nc(-c4ccccc4)cc(=O)[nH]3)nc2c1 | . | 96.5 | . | . | . | .
CC1=C(C(=O)OCC(Cl)(Cl)Cl)N2C(=O)C(NC(=O)Cc3ccccc3)C2SC1 (stereo unspecified) | - | - | - | - | - | -
COc1ccc(/C=N/Nc2nc(C(=O)O)cs2)cc1 | - | - | 64.4 | - | - | -
COc1ccc(N2CCN(C(=O)C(=O)c3cc(OC)c4ccccc4c3)CC2)cc1 | - | . | - | . | . | .
COCCNc1nc(NCc2cc(-c3ccc(OC)cc3)no2)c2sccc2n1 | - | . | 57 | - | - | .
CC(=O)Nc1ccc(NC(=O)CSc2ccc(-c3cccnc3)nn2)cc1 | - | - | - | - | - | -
CCN1CCc2nc(SCC(=O)Nc3ccc(OC)cc3)c(C#N)cc2C1 | - | - | - | - | - | -
O=C1CC(N2CCC(c3nc4ccccc4o3)CC2)C(=O)N1Cc1cccs1 (stereo unspecified) | 57 | - | - | - | - | -
SMILES | SUMO1-SIM PPI | Scp1 inh | LMPTP inh | STEP block | DNMT1 block | GRK2 inh
Cc1cncc(NCc2cccc(Cl)c2)n1 | - | . | - | - | - | .
O=C(Nc1ccc([N+](=O)[O-])cc1Cl)c1cc(Cl)ccc1O | - | - | 72 | - | - | -
CCc1nc(N)nc(N)c1-c1ccc(N(C)Cc2ccccc2)c([N+](=O)[O-])c1 | - | - | 79 | - | - | .
O=C(Nc1nccs1)c1cc(-c2ccccn2)nc2c(Cl)cccc12 | 53 | - | - | - | - | -
O=C1C=CC(n2cc(F)c(=O)[nH]c2=O)O1 (stereo unspecified) | - | . | - | - | - | .
COc1ccc(C(=O)NC(=S)N2CC(C)OC(C)C2)cc1OC (stereo unspecified) | - | - | - | - | - | 56
CCOC(=O)C1=C(C)N(C)C(=O)NC1c1cccc(O)c1 (stereo unspecified) | 56.2 | - | - | - | - | -
Cc1ccc(O)c(-c2cc(-c3ccccc3[N+](=O)[O-])[nH]n2)c1 | - | - | - | - | - | -
Cc1cc(C)c(Nc2cc(S(=O)(=O)O)c(N)c3c2C(=O)c2ccccc2C3=O)c(C)c1 | 74 | - | - | - | 80 | -
COc1ccc(/C=C(\C#N)C(=O)Nc2cccc3ncccc23)cc1OC | - | - | - | - | - | -
C#CCNC(=O)C[C@@H]1C[C@@]2(C(=O)OCC)CCCC=C2N(CCC2=CCCCC2)C1=O | - | . | - | . | . | .
Cc1ccc(OCC(=O)c2cc(C)c(C)cc2C)c([N+](=O)[O-])n1 | - | - | - | - | - | -
O=C(N/N=C/c1ccncc1)c1cc2c(ccc3ccccc32)o1 | 52.5 | - | - | - | - | -
CCCCCCCCCCCCCCCCCCNc1ccn(C2OC(COP(=O)(O)OCC3OC(n4cc(F)c(=O)[nH]c4=O)CC3O)C(O)C2O)c(=O)n1 (stereo unspecified) | - | - | - | - | 80 | .
Cc1cc(NCCCCCCCNc2cc(C)nc3cc([N+](=O)[O-])ccc23)c2ccc([N+](=O)[O-])cc2n1 | 128.5 | - | 91.0 | - | - | .
CC(C)(C)OC(=O)N1CCC(c2cc(=O)n3[nH]cc(C(=O)Nc4ccc(F)c(Cl)c4)c3n2)CC1 | 51 | - | - | - | - | -
CC(=O)Nc1cc(-c2ccsc2)cn2c(-c3ccc(F)cc3)cnc12 | - | . | - | - | - | .
CCn1c(C)[n+](CC(O)COCC2CC=CCC2)c2ccccc21 (stereo unspecified) | - | 86 | - | - | - | -
CC(C)Nc1nc(NCCN2CCCC2)c2sc(-c3ccccc3)cc2n1 | - | . | 51.9 | - | - | .
C/C(=N\Nc1cc(C)nc(-c2ccccc2)n1)c1cccc([N+](=O)[O-])c1 | 48.3 | - | - | - | - | -
COc1ccc(N2CCN(S(=O)(=O)c3ccc(C(=O)NC4CCCC4)cc3)CC2)cc1 | 51 | - | - | - | - | -
O=C1O[C@@H](c2ccccc2)C[C@@H](O)C(=O)CCCc2ccccc21 | - | . | - | . | . | .
Cc1nn(-c2ccccc2)c(N2CCCC2)c1/C=N/NC(=O)c1cc2ccccc2cc1O | - | - | - | - | - | 66
Cc1nc2c(OCc3ccc(OC(F)F)cc3)cccn2c1N(C)C(=O)CCC1CCCC1 | - | . | - | - | - | .
